Source: PubChem BioAssay (several laboratories)
An excerpt weighted towards active compounds, which were near 4.1% of everything screened.
KCNQ1 block: inhibitors of human KCNQ1 channel, primary screen, cell-based, thallium flux, high-throughput | actives 1.3% (n = 310,000) | AID 2642, 2010 | Potassium voltage-gated channel subfamily KQT member 1 (Homo sapiens), P51787 | CHO-K1 KCNQ1, FluxOR thallium flux fluorescence; hits give high values | B-score at 10 µM;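 active = compounds whose thallium flux B-score, printed positive for inhibition, exceeds three library SD while starting fluorescence stays within three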;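 note: channel opened by potassium depolarization with thallium stimulus after 20 min compound exposure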
Target sequence (P51787 whole entry, looked up): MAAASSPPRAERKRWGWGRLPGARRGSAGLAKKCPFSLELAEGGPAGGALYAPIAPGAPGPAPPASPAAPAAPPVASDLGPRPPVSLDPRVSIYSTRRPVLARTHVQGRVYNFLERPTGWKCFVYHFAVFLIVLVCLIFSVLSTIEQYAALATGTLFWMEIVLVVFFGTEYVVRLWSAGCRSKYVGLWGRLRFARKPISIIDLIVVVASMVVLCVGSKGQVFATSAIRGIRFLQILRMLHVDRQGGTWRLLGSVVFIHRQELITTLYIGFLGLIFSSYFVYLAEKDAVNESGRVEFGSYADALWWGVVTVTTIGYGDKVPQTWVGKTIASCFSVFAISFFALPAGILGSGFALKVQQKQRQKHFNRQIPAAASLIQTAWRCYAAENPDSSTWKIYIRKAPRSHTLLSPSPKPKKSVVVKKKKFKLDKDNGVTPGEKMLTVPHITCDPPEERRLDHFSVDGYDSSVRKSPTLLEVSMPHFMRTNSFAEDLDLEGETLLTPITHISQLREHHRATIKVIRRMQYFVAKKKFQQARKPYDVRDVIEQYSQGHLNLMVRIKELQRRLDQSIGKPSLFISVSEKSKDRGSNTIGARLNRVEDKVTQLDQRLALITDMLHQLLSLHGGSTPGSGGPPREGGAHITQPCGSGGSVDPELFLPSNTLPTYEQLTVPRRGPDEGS
KCNQ1 act: potentiators or activators of KCNQ1 channel, primary screen, cell-based, thallium flux, high-throughput | AID 2648, 2010 | B-score at 10 µM | actives 0.35% (n = 310,000) | CHO-K1 KCNQ1, thallium flux FluxOR fluorescence; hits give high values;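 active = fluorescence ratio B-score, a plate-corrected score, at least three library SD, with initial intensity B-score within 5 SD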
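Test system: CHO-K1 cells stably expressing KCNQ1 / Medium: assay buffer / Also added: depolarizing K+/Tl+ stimulus, K2SO4 and Tl2SO4 each 12.5 mM in 5x stock / Incubation: 90 min dye loading and 20 min compound exposure, both at room temperature / Signal: thallium influx via FluxOR fluorescence, kinetic imaging / Evaluation: B score of baseline-normalized fluorescence ratio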
KCNK9 block: KCNK9 potassium channel inhibitors, primary screen, HEK293 cells, thallium flux; actives 1.2% (n = 310,000); Potassium channel subfamily K member 9 (Homo sapiens), Q9NPC2; B-score at 10 µM; FluxOR thallium flux fluorescence; hits give low values;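 active = ratio B-score over 3 SD below the library mean, with starting fluorescence within 5 SD of its mean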;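 note: negative B-score means less thallium flux so channel inhibition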
KCNK3 block: human KCNK3 channel inhibitors, primary screen, CHO cells, FluxOR thallium flux, B-score | actives 0.84% (n = 340,000) | FluxOR fluorescence; hits give low values | AID 602410, 2012 | B-score at 10 µM;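 active = B-score under library mean minus 4 SD, starting fluorescence ratio at most library mean plus 5 SD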;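 note: more negative B-score means stronger inhibition of thallium flux through KCNK3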
hERG rescue: hERG rescue from dofetilide block, primary screen, cell-based, CHO-hERG, FluxOR thallium flux, dofetilide IC70; Voltage-gated inwardly rectifying potassium channel KCNH2 (Homo sapiens), Q12809; dofetilide IC70 present; actives 0.51% (n = 310,000); activation (rescue from dofetilide block), less the hit threshold, % at 10 µM;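 active = activation above the mean of controls blocked by dofetilide plus 5 SD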;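 note: thallium influx through hERG after potassium depolarization seen as dye fluorescence rise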
Cl transport mod: KCC2 cotransporter modulators, thallium flux, primary screen, cell-based, HEK293 KCC2, FluoZin-2 fluorescence, MLSMR | Solute carrier family 12 member 5 (Homo sapiens), Q9H2X9 | KCC2 cells, thallium flux FluoZin-2 fluorescence | B-score of Tl+ flux slope (higher = more flux/activation; lower = inhibition) at 10 µM | actives 2.2% (n = 190,000) | AID 1456, 2008;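 active = thallium flux slope and its plate-corrected score both differing from the plate sample mean at a set confidence after two filtering rounds, in either direction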;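 note: slope of fluorescence scaled to starting intensity during 10 to 20 s after thallium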
KCNK9 inh conf: KCNK9 potassium channel inhibitors, confirmation, HEK293 cells, thallium flux, duplicate | shares compounds with KCNK9 block | FluxOR thallium flux fluorescence | inhibition, % at 10 µM | actives 43% (n = 4,900);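 active = thallium signal inhibited by more than 5 SD of the compound-free buffer control wells, on both duplicate plates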;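 note: 0% = assay buffer control wells without compound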
Kir21 sel: mouse Kir2.1 channel inhibition, confirmation, selectivity assay for KCNK9 modulator project, cell-based, HEK293, thallium flux; Kir2.1 cells, FluxOR thallium flux fluorescence; inhibition, % at 10 µM; shares compounds with KCNK9 block; AID 492993, 2010; actives 4% (n = 4,900);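 active = thallium signal drop more than 5 SD beyond the mean of the no-compound control wells, seen in both duplicate plates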;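 note: signal is fluorescence rise after thallium addition divided by baseline fluorescence; plate controls were assay buffer only for no effect and full block by chlorpromazine control for full effect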
HEK293 Tl ctr: thallium flux in non-induced HEK293 cells, confirmation, counter-screen for KCNK9 inhibitor project, cell-based, second counter screen, non-induced KCNK9-HEK293 | shares compounds with KCNK9 block | FluxOR thallium flux | inhibition, % at 10 µM | actives 40% (n = 4,900) | AID 492997, 2010;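 active = thallium signal drop beyond 5 SD of the untreated control mean, on both duplicate plates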;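 note: plate controls were buffer only IC0 wells for no effect and SID17386958 at its maximal inhibitory level for full effect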
The depositor's hits bear a star; i = inactive; . = not tested or not shown.

SMILES	KCNQ1 block	KCNQ1 act	KCNK9 block	KCNK3 block	hERG rescue	Cl transport mod	KCNK9 inh conf	Kir21 sel	HEK293 Tl ctr
CN(C)c1ccc(C2C3CCCc4ccccc4C3=NN2C)cc1 (stereo not drawn)	i	i	i	i	-9.7	-1.4	i	i	i
CCN(CC)C(=O)N1c2ccccc2C=Cc2ccccc21	i	i	-8.21*	i	-9.7	-2.18	42.0%*	i	29.5%*
CN(Cc1ccc(C(F)(F)F)cc1)C(=O)c1ccc(Oc2ccccc2)cc1	i	i	i	i	-2.9	.	i	i	25.5%*
O=c1cc(CN2CCN(Cc3ccccc3)CC2)c2cc3c(cc2o1)CCC3	i	i	i	i	-8.9	-2.85	i	i	i
COc1ccccc1CN(C)CC(=O)Nc1cccc2ccccc12	i	i	i	i	-14.1	.	.	.	.
O=C(Cn1ncc2c(=O)oc3ccccc3c21)N1CCN(c2ccccn2)CC1	i	i	i	i	-2.5	-1.4	.	.	.
Cc1cc(C)c2nc(Nc3nc(-c4ccccc4)cc(=O)[nH]3)nc(C)c2c1	i	i	i	i	-8.8	0.33	.	.	.
Cc1cccc(C)c1NC(=O)C(C)c1ccc(-c2ccccc2)c(F)c1 (stereo not drawn)	i	i	-10.4*	i	-0.7	-1.35	47.0%*	i	45.5%*
Cc1ccc(S(=O)(=O)N2CCCCC2)cc1NC(=O)COC(=O)Cc1ccc(Cl)cc1	i	i	i	i	-10.9	-1.53	i	i	i
Cc1cc(Sc2nc(N)ncc2[N+](=O)[O-])ncn1	i	i	i	i	-15.5	0.104	.	.	.
COc1cccc(CNCC(=O)NC(=O)NC2CCCC2)c1	.	.	.	i	.	.	.	.	.
CC(C)Oc1ccc(C(=O)Nc2ccccc2N2CCCC2)cc1	i	i	-14*	i	-4.7	.	57.5%*	i	29.0%*
O=C1c2ccccc2C(=O)N1CCCCSc1nc2ccccc2o1	i	i	i	i	-6.0	-0.484	i	i	i
Cc1nn(-c2ccccc2)c(Cl)c1/C=N/Nc1nc2ccccc2n1C	i	i	i	i	-10.9	-0.714	i	i	i
O=C1ON=C(c2ccccc2)/C1=C/c1ccc(O)cc1	i	i	i	i	3.8	.	i	i	i
COc1ccc(Cl)cc1NC(=O)COC(=O)C1COc2ccccc2O1 (stereo not drawn)	.	.	.	i	.	.	.	.	.
O=C(OC(c1ccccc1)c1nccc2ccccc12)c1cccc([N+](=O)[O-])c1 (stereo not drawn)	7*	i	-13*	i	-12.4	-0.741	40.0%*	i	47.5%*
CC1CCCC(NC(=O)c2cccc(S(=O)(=O)N3CCCCC3)c2)C1C (stereo not drawn)	i	i	i	i	-7.1	.	.	.	.
CCCC(=O)Nc1nc(C)c(-c2csc(Nc3cc(OC)ccc3OC)n2)s1	i	i	-16.5*	i	-12.6	-0.252	i	i	i
Cc1cccc(COCC(Cc2ccccc2)N2CCN(C(=O)c3cc(Cl)cc(Cl)c3)CCC2=O)c1 (stereo not drawn)	i	i	i	i	-16.7	-1.22	.	.	.
CC(C)C[C@H](NC(=O)C1CC(=O)N(c2ccc(F)cc2)C1)C(=O)N1CCCCC1 (stereo partly drawn)	i	i	i	i	-4.5	.	.	.	.
COc1cc(C(=O)Nc2cc3c(cc2N2CCCCC2)n(C)c(=O)n3C)cc(OC)c1OC	i	i	-19.6*	i	-7.1	.	67.0%*	i	i
COc1ccc(/C=N/NC(=O)c2nc(-c3ccccc3)cc(-c3ccccc3)n2)cc1OC	i	i	-9.73*	i	-16.2	-2.04	31.0%*	i	i
Cc1cc(O)c(NC(=O)c2cc([N+](=O)[O-])ccc2Cl)cc1C	i	i	-14.3*	i	-17.0	-2.37	61.5%*	i	i
COc1ccc(CN2CCCC(C(=O)c3cccc(OC(C)C)c3)C2)cc1Cn1cccn1 (stereo not drawn)	i	i	i	i	-23.3	-0.316	i	i	i
SMILES	KCNQ1 block	KCNQ1 act	KCNK9 block	KCNK3 block	hERG rescue	Cl transport mod	KCNK9 inh conf	Kir21 sel	HEK293 Tl ctr
C=CCOC(=O)N1CCC2CC1c1cc(-c3cccc(C)c3)ccc12 (stereo not drawn)	.	.	.	i	.	.	.	.	.
O=c1c2ccccc2n(CC(O)CN2CCOCC2)c2ccccc12 (stereo not drawn)	i	i	-14*	i	-2.1	.	33.0%*	i	i
COCc1cc(CN2CCCC(C(=O)c3cccc(C(F)(F)F)c3)C2)ccc1OC (stereo not drawn)	i	i	i	i	-12.8	.	i	i	i
C=CCNc1nc(Cl)nc(NC2CCCCC2)n1	i	i	i	i	-4.9	.	.	.	.
N#CCCN(C(=O)COC(=O)C1CCN(S(=O)(=O)c2ccccc2C(F)(F)F)CC1)c1ccccc1	.	.	.	i	.	.	.	.	.
O=C(N[C@H]1C/C=C\C[C@H](CC(=O)N(CCO)Cc2ccccc2)C(=O)N[C@@H](c2ccccc2)COC1=O)OCC1c2ccccc2-c2ccccc21	.	.	.	i	.	.	.	.	.
Cc1cccc2c1N(C(=O)c1ccco1)C(C)(C)c1ssc(=S)c1-2	i	i	i	i	-7.1	.	.	.	.
COc1cc2c(cc1OC(C)=O)CCCCC2=O	.	.	.	i	.	.	.	.	.
Cc1sc2nc(C3CC3)nc(SCC(=O)N3c4ccccc4CC3C)c2c1C (stereo not drawn)	i	i	i	i	-16.4	.	i	i	i
Cc1ccnc(NC(=O)CNC(=O)c2ccccc2Br)c1	i	i	i	i	-9.5	.	.	.	.
